Assay outcomes from PubChem BioAssay.
Shown are actives, neighbours in structure and some others; about 3.1% of the full set was active somewhere.
Calb FLC: C. albicans growth inhibition with fluconazole, primary screen, CaCi-2 strain, Alamar Blue fluorescence; C. albicans CaCi-2 (fluconazole-resistant clinical isolate) + fluconazole, 48 h; growth inhibition, % (no concentration beside the values); 300,000 compounds, 0.57% hits; AID 1979, 2009;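 active = growth inhibition above about 58% in most replicates, limit read from the data, passing the limit was not always enough; inconclusive = exactly half the replicates above a set limit; inactive = most replicates below a set limit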;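 note: all wells also contain fluconazole at 8 µg/ml as a sub-toxic cotreatment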
TAG inh: inhibitors of triacylglycerol accumulation, primary screen, cell-based, uHTS, fluorescence, H9c2. H9c2 cells, Nile Red lipid (TAG) fluorescence; cells loaded with 200 µM oleic acid. 230,000 compounds, 0.66% hits. AID 651582, 2012. inhibition, % at 12.5 µM;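 active = pattern-corrected inhibition of lipid staining of at least 50% with the nuclear-stain viability signal not falling by more than 50%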
Beta cell apopt: inhibitors of cytokine-induced beta cell apoptosis, primary screen, luminescence; protection from apoptosis, % (concentration not given with the values); 300,000 compounds, 0.8% hits; INS-1E cytokine-induced death, ATP luminescence, 48 h; percent of positive-control rescue, neutral wells zero; AID 435005, 2010;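 active = Every replicate reaches about 75%, or at least half do and their mean reaches it too, limit read from the data; inconclusive = At least half of replicates reach the limit but their mean does not; inactive = Under half of replicates reach the limit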;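 note: higher means more ATP so stronger rescue from cytokine killing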
Bfl-1 A1 inh: caspase 3/7 activation in MEF A1-2A-BIM cells, primary screen, A1 inhibitor project, cell-based, luminescence, HTS; Caspase-Glo 3/7 luminescence, 3 h; percent of clofoctol response, vehicle zero; caspase activation, % (test concentration not listed); 330,000 compounds, 0.066% hits;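 active = over half of replicate activation scores above 10%, or exactly half above 10 with the replicate mean above 10; inconclusive = replicate mean below 10 yet half the replicates above 10; inactive = over half of replicates below 10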
T cruzi repl: inhibitors of intracellular T. cruzi growth, primary screen, luminescence, NIH3T3 host cells. T. cruzi beta-gal in NIH3T3, 90 h. inhibition, % (test concentration not listed). 300,000 compounds, 1.4% hits. AID 1885, 2009;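 active = mean inhibition across valid replicates above about 55%, limit read from the data; inconclusive = mean below that limit but half or more replicates reach it; inactive = mean below it, under half of replicates reach it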;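 note: signal also drops with host cell toxicity which is not excluded here; higher percent means less beta-gal luminescence so fewer parasites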
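Assay system: NIH/3T3 host cells with β-galactosidase reporter T. cruzi; input: 5,000 host fibroblasts per well; compound: single 50 nL compound addition per well in DMSO; timing: ≥90 h infection period, 3 h prior cell attachment; measured by: GalScreen β-gal luminescence, detergent lysis, 60 min; evaluation: percent inhibition of parasite-derived β-gal signal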
CSC inhib: cancer stem cell viability inhibitors, primary screen, luminescence. 300,000 compounds, 1.1% hits. inhibition, % at 7.5 µM. cancer stem cell-like cells viability; in the data active = inhibition above about 75%; inconclusive = no clear call, values can overlap the other calls; tested in HMLE shEcad cells
Numbers stand for hits; i = inactive; ? = inconclusive; nt = no result given.

SMILES	Calb FLC	TAG inh	Beta cell apopt	Bfl-1 A1 inh	T cruzi repl	CSC inhib
O=C(c1ccc(Cn2c(=S)[nH]c3ccc(N4CCOCC4)cc3c2=O)cc1)N1CCN(c2ccc(F)cc2)CC1	i	i	i	i	85	i
O=C(Oc1ccccc1C(=S)N1CCOCC1)c1cccc([N+](=O)[O-])c1	i	nt	i	i	i	i
COC(=O)c1sc(S(=O)(=O)NC(Cc2ccccc2)C(=O)O)c(C(=O)OC)c1C (stereo unspecified)	nt	i	i	i	nt	i
CC12CCC(C(=O)N(c3nccs3)C1=O)C2(C)C (stereo unspecified)	nt	i	nt	nt	nt	nt
O=C(NNC(=O)c1cc2ccccc2cc1O)Nc1ccccc1F	87.1	i	i	i	i	i
Cc1cccc(N2CCN(C(=O)c3cc(COc4ccc(F)c(F)c4)on3)CC2)n1	i	nt	i	i	i	i
COc1ccccc1/C=C1\SC(=S)N(CCC(=O)NCCCn2ccnc2)C1=O	i	nt	nt	i	i	99.6
O=C(NNC(=O)c1ccc([N+](=O)[O-])o1)c1ccccc1	i	i	i	i	58	i
CC1(C(=O)NCC2CC2)Cc2c(-c3ccc4c(c3)OCO4)ccnc2O1 (stereo unspecified)	nt	i	nt	nt	nt	nt
O=[N+]([O-])c1ccc(NN=Cc2ccc3c(c2)OCO3)nc1	nt	i	nt	nt	nt	nt
N=c1c2c(n(Cc3ccc(F)cc3)c3c1CCC3)CCCC2	i	i	i	i	63	i
COc1ccccc1NS(=O)(=O)c1ccc(N/N=C(\C)C(C)C)c([N+](=O)[O-])c1	i	nt	77.7	i	i	i
N#CC1CC(c2ccccc2)=NN1c1ccccc1[N+](=O)[O-] (stereo unspecified)	84.9	i	i	i	i	i
Oc1ccc(/C=N/n2cnn(Cc3ccccc3Cl)c2=S)c(O)c1	i	i	i	i	i	78
Cc1cccc(N2CCN(C(=O)CCCCCn3c(=S)[nH]c4ccc(N5CCOCC5)cc4c3=O)CC2)c1C	i	nt	i	i	65	i
CC(O)(c1cccc(F)c1)c1nc(/C=C/c2ccccc2)cs1 (stereo unspecified)	nt	i	nt	nt	nt	nt
Cc1c(C(=O)NCC2COc3ccccc3O2)oc2ccc(S(=O)(=O)N3CC(C)CC(C)C3)cc12 (stereo unspecified)	i	nt	i	i	63	i
C/C=C(\C)CN1CCC(Oc2cc(C(=O)NC3CC3)ccc2OC)CC1	i	nt	i	i	i	i
O=C(O)c1ccc(NC2=C/C(=N/S(=O)(=O)c3ccccc3)c3ccccc3C2=O)cc1	nt	i	nt	nt	nt	nt
Cc1cc(C)cc(NC(=O)C(c2ccccc2)N2CCN(CC(=O)NC3CC3)CC2)c1 (stereo unspecified)	nt	i	i	i	nt	nt
COc1ccc(C2CC(c3ccc4ccccc4c3OC(C)=O)=NN2C(C)=O)cc1 (stereo unspecified)	i	i	96	i	i	i
COc1cc(CN(C)CCc2ccccc2)ccc1OCc1ccccc1	i	nt	i	i	63	i
CCC[N+]1(CC#CCC(c2ccccc2)c2ccccc2)CCCCC1	i	nt	105	i	64	i
Brc1ccc(-c2c[n+]3c(n2-c2ccccc2)SCC3)cc1	i	i	i	i	i	i
COc1cc(CNC2CCCC2)cc(Cl)c1OCc1ccc(F)cc1	i	i	i	i	i	i
CCNC(=O)C1(C)CCCCN1Cc1ccc(C#N)cc1 (stereo unspecified)	nt	i	nt	nt	nt	nt
O=c1[nH]cc(N=Cc2cc([N+](=O)[O-])ccc2O)c(=O)[nH]1	93.3	nt	i	i	i	i
O=C(NCC1COc2ccccc2O1)c1cccc(S(=O)(=O)NCc2ccccc2)c1 (stereo unspecified)	i	i	104.6	i	i	i
COc1ccc(C(C)=O)c(Oc2ccc(S(=O)(=O)N3CCOCC3)cn2)c1	nt	i	i	i	nt	nt
CC1=NN(c2nc(-c3ccc(C)cc3)cs2)C(=O)C1N=Nc1ccc(C(N)=O)cc1 (stereo unspecified)	i	i	79	i	i	i
